A selection: hits, their analogues and other compounds. The true share with any hit is near 2.2%.
PTEN del growth: growth suppressors of cells with PTEN tumor suppressor deletion | viability, % at 10 µM | HCT116 PTEN-null viability, CellTiter-Glo, 60 h; hits give low values | hit rate 1.2% among 140,000;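 active means viability at or below a set limit, 4 SD under the median of all tested compounds, cut at about 3.7% in these data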;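 further: PTEN knockout HCT116 line with beta catenin targeted HCT116 as companion control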
Dynein transport: dynein cargo transport inhibition. 3617.4 mouse cells, GR-EGFP nuclear translocation imaging; test concentration mostly 20 µM; stimulated with dexamethasone, 1 µM; hits give low values. z-score, hits read low. hit rate 0.47% among 220,000;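 active means plate z-score of nuclear minus cytoplasmic receptor signal below a set negative limit, without overly bright fluorescence or cell loss, cut at about -3.5 in these data, passing the limit was not always enough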;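 further: z-score of nuclear minus cytoplasmic ring GR-EGFP intensity difference per well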
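Also added – dexamethasone, 1.0 µM final · Buffer or medium – tet-free, stripped-serum medium · Schedule – induction 48 h, compound 1 h, agonist 30 min · Detection – formaldehyde fixation, Hoechst nuclear stain, 10x automated fluorescence imaging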
SDO1 yeast rescue: compounds rescuing growth of sdo1-depleted yeast, bone marrow failure model; hit rate 0.21% among 140,000; z-score at 10 µM; S. cerevisiae sdo1-depleted JHY4D growth rescue, OD600 30 h; hits give high values; pdr5 snq2 efflux-pump mutant strain;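 active means z-score above 3 at both the 24 hr and the 30 hr optical density reads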;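 further: z-score against mean and SD of all compound wells on the same plate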
HCT116 bCat-KO: beta-catenin-lacking colon tumor cell growth suppression; AID 818; hit rate 1.5% among 140,000; viability, % at 10 µM; HCT116 beta-catenin knockout viability, CellTiter-Glo, 60 h; hits give low values;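 active means viability at or under a set limit, the compound median less 4 SD, cut at about 6% in these data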;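 further: 0% = Hyamine 1622 control at 20 µM and 100% = untreated cell control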
Autophagy mod: alters autophagy in cells | MEF GFP-LC3 puncta imaging; test concentration mostly 10 µM | hit rate 0.98% among 190,000 | calls only at 10 µM (by protocol);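 active means percentage of spot-positive cells more than 3 SD above its plate mean, without a fluorescence outlier flag or 80% toxicity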;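 further: spot-positive cell cutoff set from DMSO-treated cells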
An asterisk follows results filed as active; i = inactive; u = inconclusive; x = no result shown; + = active, no number.

SMILES	PTEN del growth	Dynein transport	SDO1 yeast rescue	HCT116 bCat-KO	Autophagy mod
O=[N+]([O-])c1cc(S(=O)(=O)C(F)(F)F)ccc1Sc1nc2ccccc2[nH]1	1.3*	-1.4	-2.7	1.5*	i
CCOC(=O)CNC(=O)c1cccnc1	107	0.38	1.4	96	i
COc1ccc(-n2nc(C(=O)Nc3nc4ccc(OC)cc4s3)c3ccccc3c2=O)c(OC)c1	2.6*	0.057	-1.2	12	i
CCn1c2ccccc2c2cc(CN3CCN(Cc4cc(OC)ccc4O)CC3)ccc21	x	0.96	x	x	+
Cc1cc(C)c(C)c(S(=O)(=O)N2CCN(CC(=O)Nc3ccc([N+](=O)[O-])cc3)CC2)c1C	84	-0.38	-0.31	86	i
Oc1ccccc1/C=N/Nc1nccnc1Cl	6	0.29	-0.05	9	i
COc1ccc(OC)c(C(=O)/C=C/c2ccccc2C(F)(F)F)c1	5	-2	-1.8	4.2*	i
Cc1cc(NS(=O)(=O)c2ccc(NC(=O)c3ccco3)cc2)no1	102	2.9	-0.54	97	+
Nc1c(C(=O)NCCN2CCOCC2)c2nc3ccccc3nc2n1-c1ccc2c(c1)OCO2	81	0.72	-0.92	90	+
CCCCNC(=O)/C(C#N)=c1\s/c(=C\c2ccccc2OC(F)F)c(=O)n1CCCOC	86	-0.31	-1	92	+
CCOc1ccccc1C(=O)N1CCN(c2cccc(Cl)c2)CC1	15	-0.74	0.4	20	+
CN=C1c2cc3cc(OC)ccc3n2CCN1Cc1ccccc1	15	-0.37	-0.39	19	+
Cc1cc(NC(=O)CCCn2nc([N+](=O)[O-])c(Cl)c2C)no1	x	-0.66	x	x	+
Cc1ccccc1NC(=O)c1ccc2c(c1)OCCO2	1.9*	0.6	-0.45	89	i
C/C(CC(=O)Nc1cccnc1)=N\NC(=O)C(=O)Nc1cccc(C)c1	101	0.043	1.1	110	+
CC(=O)Oc1ccc2c(=O)c(Oc3ccccc3)coc2c1OC(C)=O	65	-0.89	-0.29	66	+
CC(C)N1C(=O)C(Cc2nc3ccccc3c(=O)n2-c2ccccc2)c2ccccc21 (centres undefined)	66	0.33	-1.4	62	i
COc1ccc(OC)c2c1sc(=NC(=O)c1cccc(N3C(=O)CCC3=O)c1)n2C	101	-0.49	-1.6	82	+
Cc1occc1C(=O)NNC(=O)c1ccccc1C(=O)O	x	0.17	x	x	i
OCCC1CN(Cc2cnc(-c3cccc4ccccc34)nc2)CCN1C1CCCCC1 (centres undefined)	x	0.11	x	x	+
COc1cccc2sc(Nc3nnc(-c4ccccc4Cl)o3)nc12	12	-0.084	-0.06	10	+
CCOc1nc2ccccc2nc1C	96	1.3	-0.26	98	i
CCC1CCCCN1S(=O)(=O)c1ccc(NC(=O)CSc2ncccc2C(=O)O)cc1 (centres undefined)	109	1.3	-0.39	105	+
COc1ccc(C(=O)Nc2nnc(-c3ccco3)s2)cc1	1.8*	0.56	0	1.6*	i
COc1ccc(C2c3c(ccc4ccccc34)Oc3ncn4nc(-c5ccco5)nc4c32)cc1 (centres undefined)	78	-0.13	0.64	92	i
SMILES	PTEN del growth	Dynein transport	SDO1 yeast rescue	HCT116 bCat-KO	Autophagy mod
C[C@@H](C(=O)N1CCN(C(=O)OC(C)(C)C)CC1)n1cc(CCCN=C(NC(=O)OC(C)(C)C)NC(=O)OC(C)(C)C)nn1	x	-0.63	x	x	i
COc1ccc(NC(=O)Cc2ccc(Cl)c(Cl)c2)cn1	x	-0.58	x	x	i
Cn1c(=NC(=O)CCl)sc2ccccc21	5	-0.96	0.03	5.1*	u
Cc1cc(C2(c3ccc(O)c(C)c3)C(=O)Nc3ccccc32)ccc1O	1.5*	-2.7	-0.56	1.1*	i
Cc1ccc(-n2nc3c([n+]2[O-])CCc2c-3no[n+]2[O-])cc1	19	0.6	0.53	26	i
CCn1nc(C(=O)Nc2nc3ccc(C)cc3s2)c2ccccc2c1=O	82	-0.32	-0.72	82	+
C/C(=N\NC(=O)c1c(Br)c(C)nn1C)c1ccc(NC(=O)C(C)Oc2ccc(Cl)cc2C)cc1 (centres undefined)	1.4*	0.54	-0.63	0.9*	i
Cc1ccc(NC(=O)c2ccc(NCc3ccco3)c([N+](=O)[O-])c2)cc1Cl	88	-1.6	-0.69	85	+
CCc1nn(C)c(-c2n[nH]c(=S)n2N)c1Cl	88	1.1	0.22	82	i
COc1ccc(-c2nnn(CC(=O)N(Cc3ccc(F)cc3)C(C(=O)NC3CCCC3)c3ccc(F)cc3)n2)cc1 (centres undefined)	x	-0.42	x	x	i
O=S(=O)(Nc1ccc(N2CCOCC2)cc1)c1cccs1	88	0.58	-0.11	81	i
O=C(CSc1ncccn1)NN=C1CCCCCC1	100	-0.71	0.63	103	i
C=CCNC(=O)c1cccc(NS(=O)(=O)c2ccc(Cl)cc2)c1	x	-0.77	x	x	i
CCNC(=O)c1cc2c(=O)n3cccc(C)c3nc2n(CCc2ccccc2)c1=N	6	-1.2	0.58	4.8*	i
CCOc1ccc(Oc2ccc(-c3nnc(-c4ccccc4)o3)cc2[N+](=O)[O-])cc1	92	0.052	-0.29	90	+
CC(=O)Nc1ccccc1-c1nc2ccc(C(=O)N3CCN(c4ccccc4)CC3)cc2[nH]c1=O	84	-0.61	0.67	80	x
O=C(CNc1cccc2ccccc12)N/N=C/c1ccc[nH]1	x	-1.2	x	x	x
Cc1cccc(Nc2nc(N)c([N+](=O)[O-])c(N3CCN(C)CC3)n2)c1	67	-0.21	0.88	76	i
OCCC1CN(Cc2cccc3c2OCO3)CCN1C1CCCC1 (centres undefined)	x	0.93	x	x	i
CC(CN(C)Cc1ccccc1)OC(=O)c1ccccc1F (centres undefined)	100	0.47	1.5	91	i
COc1ccc(-c2c(C#N)c(N)nc3sc(C(=O)c4ccc(C)cc4)c(N)c23)cc1	73	-1.2	-0.4	86	+
CS(=O)(=O)c1nc(-c2ccccc2)cc(-c2ccccc2)c1C#N	2.4*	-1.9	-1.2	1.9*	i
CCOc1ccc(-c2nnc(SCC(=O)Nc3ccc4c(c3)c3ccccc3n4CC)n2N)cc1	5	0.36	-0.62	3.9*	i
CC(SCC(=O)Nc1ccc(S(=O)(=O)N2CCCCC2)cc1)C(=O)O (centres undefined)	94	-0.6	1.1	82	i
O=C(Nc1ccc(Cl)cc1)Nc1ccccc1Sc1ncc([N+](=O)[O-])s1	x	-1.9	x	x	x
C=CCNC(=S)/C(=C(/[O-])c1ccc([N+](=O)[O-])cc1)[n+]1ccccc1	x	-1.1	x	x	i
O=C(N=Nc1c(O)n(Cc2ccccc2)c2ccccc12)c1ccc(O)cc1	46	0.7	-1.3	59	i
CCc1ccc(CCC(=O)Nc2sc3c(c2C#N)CCCC3)o1	17	-0.68	-1.3	16	+
O=C(COC(=O)c1ccccc1Cl)NC(=O)NCc1ccccc1	106	0.69	-0.74	101	i

Bioassay records as filed in PubChem BioAssay.
